This note sets out measurements from ChEMBL document CHEMBL1208758, “GPR109a agonists. Part 2: pyrazole-acids as agonists of the human orphan G-protein coupled receptor GPR109a” (Bioorg Med Chem Lett, 2010).

By half-life is commonly meant the time needed for the level to fall by half in the phase considered. A word on the bioavailability: it is dose-corrected exposure relative to a reference, in per cent.

A short description of data set [1]: Half life in C57BL/6 mouse at 2 mg/kg, po and 1 mg/kg, iv. It counts as ADME, organism-based. The settings on record: in vivo. Summed up: (§1)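 Pharmacokinetics in C57BL/6 mice: single dose 1 mg/kg iv or 2 mg/kg po.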
Data set [2] is described as follows: Volume of distribution at steady state in C57BL/6 mouse at 2 mg/kg, po and 1 mg/kg, iv. The class given is ADME, organism-based. The settings on record: in vivo, read-out: Vdss. The essentials: as §1
A short description of data set [3]: Plasma clearance in C57BL/6 mouse at 2 mg/kg, po and 1 mg/kg, iv. It counts as ADME, organism-based. The essentials:
as §1

In data set [4] the test system is Mus musculus. The experiment in a line: Reduction in plasma free fatty acid level in C57BL/6 mouse at 10 mg/kg, ip after 15 mins. The following applies: route intraperitoneal. The arrangement: scale not given: the % may be the effect or the level left. The class given is functional. The essentials: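 Male C57BL/6 mice, six per group, single 10 mpk ip dose; plasma free fatty acids measured 15 min after dosing and reported as percent reduction. Niacin given at 100 mpk ip as comparator.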

The nature of data set [5]: Oral bioavailability in C57BL/6 mouse at 2 mg/kg. The settings on record: in vivo. The class given is ADME, organism-based. Summed up: as §1

As for `Cn1nccc1C1Cc2[nH]nc(C(=O)O)c2C1` (centres undefined), in data set [1], the half-life is 2.3 h. Further, in data set [2], the Vd was found to be 4.2 L/kg. The molecule also returned a clearance in data set [3] of 86 mL/min/kg. Further, the Activity in data set [4] amounted to 41%. Also, in data set [5], the bioavailability is 27%.
Consider `O=C(O)c1n[nH]c2c1CC(c1cc(F)cc(F)c1F)C2` (centres undefined), for which the Vd in data set [2] was determined as 9.3 L/kg. This molecule yielded a clearance in data set [3] of 24 mL/min/kg. The same molecule showed a bioavailability in data set [5] of 53%.
`Fc1cc(F)c(F)c(C2Cc3[nH]nc(-c4nnn[nH]4)c3C2)c1` (centres undefined) gave an Activity in data set [4] of 21%.
